Experiments:
[1] = Therapeutic index, ratio of IC50 for mouse Peritoneal macrophages to IC50 for SSG-resistant Leishmania donovani 39 amastigote infected in mouse peritoneal macrophages; details: read-out: Ratio IC50
[2] = Cytotoxicity against mouse Peritoneal macrophages cells after 72 hrs by MTS assay; assay type: cell-based; details: Peritoneal macrophage cell
Method in brief: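 Primary mouse peritoneal elicited macrophages were seeded at 2 × 10^4 cells per well in DMEM with 10% heat-inactivated FBS. They were exposed to graded doses for 72 h at 37 °C in 5% CO2. Survival was read by MTS/PMS tetrazolium reduction (OD 490 nm) relative to untreated control. The IC50 was the concentration halving OD. Results are mean ± SEM of 1–4 independent experiments.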

[3] = test system: Leishmania donovani; assay: Antimicrobial activity against SSG-resistant Leishmania donovani 39 amastigote infected in mouse peritoneal macrophages assessed as inhibition of parasite growth after 72 hrs by Giemsa staining method; assay type: functional, organism-based; details: Leishmania donovani, 39, 72 h
Method in brief: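 Mouse peritoneal elicited macrophages were seeded on coverslips at 1 × 10^5 cells per well in DMEM with 10% heat-inactivated FBS and left to attach overnight. They were infected overnight with late-log Ld39 promastigotes (parasite:macrophage 20:1) at 37 °C, 5% CO2, then washed. Compounds were applied for 72 h at 37 °C. Giemsa-stained amastigotes per 100 macrophages gave IC50; N = 1−3.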

[4] = test system: Leishmania donovani; assay: Antimicrobial activity against SSG-resistant Leishmania donovani 39 promastigote assessed as inhibition of parasite growth after 72 hrs by MTS assay; assay type: functional, organism-based; details: Leishmania donovani, 39, 72 h
Method in brief: (§1)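 Promastigotes were grown in Schneider's medium pH 6.9 with 10% heat-inactivated FBS at 27 °C, seeded at 1 × 10^5 per well, and exposed to serial concentrations for 72 h at 27 °C. Compounds were in DMSO (≤1% final) or water. MTS:PMS (20:1) was added for 4 h, then OD490 was read. Survival was % of untreated control; IC50 = concentration halving OD; N = 1−4.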

[5] = test system: Leishmania donovani; assay: Antimicrobial activity against wild-type Leishmania donovani AG83 promastigote assessed as inhibition of parasite growth after 72 hrs by MTS assay; assay type: functional, organism-based; details: AG83, 72 h
Method in brief: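 Promastigotes were grown in Schneider's medium pH 6.9 with 10% heat-inactivated FBS at 27 °C, seeded at 1 × 10^5 per well, and exposed to serial concentrations for 72 h at 27 °C. Compounds were in DMSO (≤1% final) or water. MTS:PMS (20:1) was added for 4 h, then OD490 was read.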

[6] = test system: RAW264.7; assay: Cytotoxicity against mouse RAW264.7 cells after 72 hrs by MTS assay; assay type: cell-based; details: RAW264.7, 72 h
Method in brief: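 RAW 264.7 murine macrophage line was plated at 1 × 10^4 cells per well in supplemented DMEM. Cells received a graded compound series for 72 h at 37 °C, 5% CO2, with a maximum of 1% DMSO. Viability was measured by MTS with PMS coupling at OD 490 nm, as percent of untreated control. The IC50 was the concentration reducing OD by half, given as mean ± SEM, N = 1–4.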

[7] = test system: Leishmania donovani; assay: Antimicrobial activity against pentamidine-resistant Leishmania donovani AG83PentR50 promastigote assessed as inhibition of parasite growth after 72 hrs by MTS assay; assay type: functional, organism-based; details: AG83PentR50, 72 h; method in brief: as §1
[8] = test system: Leishmania donovani; assay: Antimicrobial activity against axenically grown Leishmania donovani amastigotes; assay type: functional, organism-based

Row | IC50 [8] | Compound | selectivity ratio [1] | IC50 [2] | IC50 [3] | IC50 [4] | IC50 [5] | IC50 [6] | IC50 [7]
1 |  | O=c1cc(-c2ccc(OCCN(CCOc3ccc(-c4cc(=O)c5ccccc5o4)cc3)Cc3ccncc3)cc2)oc2ccccc12 | > 10 | > 58 µM | 5.8 µM | > 50 µM | 1.4 µM |  | 
2 |  | CCCCCCCCCCCCCCCCOP(=O)([O-])OCC[N+](C)(C)C [MILTEFOSINE] |  | 75.3 µM | 16 µM | 17.3 µM |  | 20 µM | 9.3 µM
3 |  | O=c1cc(-c2ccccc2OCCOCCN(CCOCCOc2ccccc2-c2cc(=O)c3ccccc3o2)Cc2ccncc2)oc2ccccc12 | > 1.6 | > 11 µM | 7 µM | 4 µM | 2.3 µM |  | 
4 |  | O=c1cc(-c2ccc(OCCOCCN(CCOCCOc3ccc(-c4cc(=O)c5ccccc5o4)cc3)Cc3ccccn3)cc2)oc2ccccc12 | > 8 | > 33 µM | 4.1 µM | 4.2 µM | 5 µM | 53 µM | 
5 | 7.2 µM | O=c1cc(-c2ccc(Oc3c(O)cc(O)c4c(=O)cc(-c5ccc(O)cc5)oc34)cc2)oc2cc(O)cc(O)c12 [LANAROFLAVONE] |  |  |  |  |  |  | 
6 |  | O=c1cc(-c2ccc(OCCOCCN(CCOCCOc3ccc(-c4cc(=O)c5ccccc5o4)cc3)Cc3ccncn3)cc2)oc2ccccc12 | > 23.6 | > 33 µM | 1.4 µM | 0.58 µM | 0.44 µM |  | 
7 | 2.7 µM | COc1ccc(-c2cc(=O)c3c(O)cc(O)cc3o2)cc1-c1c(O)cc(O)c2c(=O)cc(-c3ccc(O)cc3)oc12 [BILOBETIN] |  |  |  |  |  |  | 
8 | 2.8 µM | COc1cc(O)c2c(=O)cc(-c3ccc(OC)c(-c4c(O)cc(O)c5c(=O)cc(-c6ccc(O)cc6)oc45)c3)oc2c1 [GINKGETIN] |  |  |  |  |  |  | 
9 |  | O=c1cc(-c2ccc(OCCOCCOCCOCCOCCOCCOCCOc3ccc(-c4cc(=O)c5ccccc5o4)cc3)cc2)oc2ccccc12 |  |  |  | 10.3 µM | 6.2 µM | 4.8 µM | 7.3 µM
10 |  | CCc1ccc2oc(-c3ccc(OCCOCCOCCOCCOCCOCCOc4ccc(-c5cc(=O)c6cc(CC)ccc6o5)cc4)cc3)cc(=O)c2c1 |  |  |  | 2.5 µM | 3.1 µM | 5.5 µM | 3.3 µM
11 |  | O=c1cc(-c2ccc(OCCOCCN(CCOCCOc3ccc(-c4cc(=O)c5ccccc5o4)cc3)Cc3ccnc(Br)c3)cc2)oc2ccccc12 | > 10 | > 100 µM | > 10 µM | > 50 µM | 1.8 µM |  | 
12 |  | O=c1cc(-c2ccc(OCCOCCOCCOCCOCCOc3ccc(-c4cc(=O)c5ccccc5o4)cc3)cc2)oc2ccccc12 |  |  |  | 7.8 µM | 5.3 µM | 8.9 µM | 10.4 µM
13 |  | COc1cc(-c2cc(=O)c3ccccc3o2)ccc1OCCOCCN(CCOCCOc1ccc(-c2cc(=O)c3ccccc3o2)cc1OC)Cc1ccncc1 |  | 2.7 µM |  | 0.69 µM | 0.63 µM |  | 
14 |  | O=c1cc(-c2ccc(OCCOCCOCCOCCOc3ccc(-c4cc(=O)c5ccccc5o4)cc3)cc2)oc2ccccc12 |  |  |  | > 24 µM | > 24 µM | > 100 µM | > 24 µM
15 |  | O=c1cc(-c2ccc(OCCOCCN(CCOCCOc3ccc(-c4cc(=O)c5ccccc5o4)cc3)Cc3ccncc3Br)cc2)oc2ccccc12 | > 13.1 | > 100 µM | > 7.6 µM | > 50 µM | 0.65 µM |  | 
16 |  | N#Cc1cc(CN(CCOCCOc2ccc(-c3cc(=O)c4ccccc4o3)cc2)CCOCCOc2ccc(-c3cc(=O)c4ccccc4o3)cc2)ccn1 | > 12.1 | > 92 µM | 7.6 µM | > 50 µM | 1.1 µM |  | 

Source: ChEMBL document CHEMBL2169835, “Flavonoid dimers as novel, potent antileishmanial agents” (J Med Chem, 2012)
